# Bioassay records (PubChem)
# An excerpt weighted towards active compounds, which were near 3.5% of everything screened.
# MrgX1 antagonist = blocks BAM8-22 activation of human MrgX1 receptor. MRGX1-HEK293 calcium flux, Fluo-4, BAM8-22 antagonism; hits give low values. B-score at 10 µM. 1.3% of 310,000 active. AID 588676;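 active = calcium-response B-score plate-corrected more than 3 library SD below zero, starting fluorescence within 5 deviations, no agonist response on first addition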;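 also: peak minus trough fluorescence over baseline after final BAM8-22 challenge near maximal dose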
# Target sequence (Q96LB2 whole entry, looked up): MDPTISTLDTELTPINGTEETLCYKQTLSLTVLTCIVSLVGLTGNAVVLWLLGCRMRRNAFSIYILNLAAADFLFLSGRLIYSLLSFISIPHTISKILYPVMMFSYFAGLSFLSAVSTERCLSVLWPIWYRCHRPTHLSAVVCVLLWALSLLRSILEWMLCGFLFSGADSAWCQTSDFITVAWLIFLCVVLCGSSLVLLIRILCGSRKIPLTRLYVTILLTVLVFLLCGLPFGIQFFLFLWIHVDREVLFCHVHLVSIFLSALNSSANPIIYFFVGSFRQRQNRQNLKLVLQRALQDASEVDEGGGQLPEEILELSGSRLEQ
# RGS4 pot = RGS4 potentiation or activation. B-score at 10 µM. HEK293 M3R/inducible RGS4, carbachol calcium flux Fluo4; hits give low values. 0.92% of 310,000 active;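 active = B-score of the integrated calcium signal more than 4 SD below the library mean, with starting fluorescence not abnormally high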;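 also: negative B-score means reduced calcium response which marks RGS4 activation or potentiation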
#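 Detection: kinetic calcium fluorescence imaging with Fluo4-AM dye, 2 µM / Material: HEK293 cells with stable M3R and inducible RGS4 / Schedule: recording 10 s baseline at 1 Hz, 100 s post-agonist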
# RGS4 block = human RGS4 inhibition; HEK293 M3R/RGS4 inducible, Fluo-4 calcium flux; hits give high values; triggered by carbachol at its EC20; B-score at 10 µM; 0.45% of 310,000 active; AID 463165;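 active = B-score, a plate-corrected calcium signal, over three deviations above library mean, with baseline fluorescence within five deviations of library mean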;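 also: RGS4 expression induced by doxycycline in cells with stable M3 receptor; B-score is computed from the integrated fluorescence ratio over baseline after carbachol; higher B-score means a larger calcium signal and so more RGS4 inhibition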
# Target sequence (P49798 whole entry, looked up): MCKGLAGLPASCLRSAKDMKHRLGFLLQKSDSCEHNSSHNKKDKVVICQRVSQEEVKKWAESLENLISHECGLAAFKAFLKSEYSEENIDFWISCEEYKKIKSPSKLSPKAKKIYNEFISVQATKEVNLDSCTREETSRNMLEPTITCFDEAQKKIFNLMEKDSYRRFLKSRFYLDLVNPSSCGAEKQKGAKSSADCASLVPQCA
# MrgX1 allo act = human MrgX1 positive allosteric modulation, primary screen. 0.63% of 310,000 active. AID 588675. MrgX1-HEK293, Fluo-4 calcium flux, FDSS; hits give high values. B-score at 10 µM;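 active = plate-corrected calcium response at least 3 library SD above typical, normal starting fluorescence, not activating the receptor alone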;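 also: compound read alongside a low EC10 to EC30 dose of BAM8-22 agonist; peak minus trough fluorescence over baseline measured at the second addition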
# MrgX1 ag = human MrgX1 receptor agonism, primary screen; Q96LB2; MrgX1-HEK293 cells, Fluo-4 calcium fluorescence, agonist mode; hits give high values; B-score at 10 µM; 0.44% of 310,000 active;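 active = calcium response B-score plate-corrected fluorescence ratio at least 3 library SD, with starting fluorescence B-score inside 5 SD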
#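 Assay system: MrgX1-expressing HEK293 cells / Amount: fifteen thousand cells per well / Doses: test compound in the initial addition of three / Timing: cells plated overnight, dye loaded 0.5 h 37 °C, 0.5 h room temperature / Technique: kinetic calcium dye fluorescence, Fluo-4 NW / Control set: positive and negative controls per plate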
# An asterisk follows results filed as active; i = inactive; x = no result given.
SMILES,MrgX1 antagonist,RGS4 pot,RGS4 block,MrgX1 allo act,MrgX1 ag
CC1(C)CC(=O)C2=C(C1)OC1=C(C(=O)CC(C)(C)C1)C2c1ccc(O)cc1O,i,i,i,i,36*
COc1cc(OC)cc(C(=O)NCCc2ccc(OC)c(OC)c2)c1,i,i,i,i,i
Cc1[nH]c(C)c(S(=O)(=O)NCCc2ccc(S(N)(=O)=O)cc2)c1C(=O)N1CCCC1,i,i,i,i,i
O=C(/C=C/c1cccc(F)c1)Nc1nccs1,-6.3*,i,i,i,i
CCC1CCCCN1CCCNC(=O)c1ccc2c(c1)N(Cc1ccc(F)cc1)C(=O)c1ccccc1S2=O (configuration not stated),i,-8.4*,i,i,i
CCCN1C(=O)/C(=C/C=C2\N(CC)c3ccccc3C2(C)C)SC1=S,i,i,i,12*,i
O=C(O)/C=C/c1cn(-c2ccccc2)nc1-c1ccc(-c2ccc([N+](=O)[O-])cc2)o1,-4.6*,i,i,i,i
CC(/C=N/NC(=O)Cc1cccn1C)=C\c1ccccc1,i,i,i,12*,i
O=C(O)CN1C(=O)COc2ccc(S(=O)(=O)N3CCCCCC3)cc21,i,i,i,i,i
CCOC(=O)N1CCN(C(=O)c2ccc3c(c2)N=C(C)c2cc(Cl)ccc2S3)CC1,i,i,i,i,i
Cc1cccc(OCC(=O)NC2CCCC2)c1,i,i,i,i,i
Cc1ccc(C(=O)NCCNC(=O)c2ccccn2)cc1,i,i,i,i,i
CSc1sccc1/C=C(/C#N)C(=O)c1ccco1,i,i,i,i,37*
CC(NC(=O)c1ccc(C#N)cc1)C1CC2CCC1C2 (configuration not stated),i,i,i,i,i
Cc1nc2cc(C(=O)N3c4ccccc4CC3C)ccc2s1 (configuration not stated),i,i,i,i,i
COc1cc(/C=C2\C(=N)N3N=C(S(C)(=O)=O)SC3=NC2=O)ccc1OCCOc1ccc(C)cc1,i,-7.2*,i,i,i
CN(C(=O)CCc1nnc(CCCCc2ccccc2)o1)C1CC(C)(C)NC(C)(C)C1,-5.8*,i,i,i,i
CCOc1ccc(C(=O)NNC2CC(=O)N(CCc3ccccc3)C2=O)cc1OC (configuration not stated),-5.5*,i,i,i,i
N#C/C(=C\c1cccs1)C(=O)Nc1nccs1,i,i,i,i,44*
COCCN(C(=O)CCC(=O)Nc1cc(C)on1)C(C(=O)NC(C)(C)C)c1cccc(OC)c1OC (configuration not stated),i,i,i,i,i
COc1ccc(C(=O)/C=C2/C(=O)Nc3ccccc32)c(OC)c1,i,i,i,i,i
COc1ccc2c(c1)c1ncn(CCN3CCCC3)c(=O)c1n2C,i,i,i,i,i
c1ccc(Nc2nc(-c3ccccc3)ns2)cc1,i,i,i,i,i
NS(=O)(=O)c1ccc(CCNCc2cc(Br)ccc2OCc2ccccc2F)cc1,-4.7*,i,i,i,i
CCc1ccc(C2C(C#N)=C(N)SC(N)=C2C#N)cc1,-5.3*,i,i,i,i
SMILES,MrgX1 antagonist,RGS4 pot,RGS4 block,MrgX1 allo act,MrgX1 ag
O=C(NNS(=O)(=O)c1ccc(F)cc1)C1CCN(Cc2cccc(F)c2)CC1,i,-7.3*,i,i,i
Nc1[nH]c2cc([N+](=O)[O-])ccc2c1-c1ccccn1,-7.6*,i,i,i,i
Cc1cc(C)n2nc(C(=O)N/N=C/c3cn(C)nc3C)nc2n1,i,i,i,i,i
COc1ccc2c(Cl)c(C(=O)N/N=C3\CCCC(=O)C3)sc2c1,-7.4*,i,i,i,i
CC(=O)Nc1ccc(-c2csc(NC(=O)Cc3cccc(F)c3)n2)cc1,i,i,i,i,i
c1ccc(Cc2noc(CN3CCCN(C4Cc5ccccc5C4)CC3)n2)cc1,i,-7*,i,i,i
O=C(c1cccc(C(F)(F)F)c1)C1CCCN(Cc2cccc(OCCO)c2)C1 (configuration not stated),i,-7*,i,i,i
CC(C)c1c(C(=O)N/N=C2\CCc3ccccc32)nnn1-c1nonc1N,i,i,i,i,i
CC1(C)Cc2noc(N)c2C(C)(C)N1O,-6.3*,i,i,i,i
Cc1ccc(/C=N/NC(=O)c2nc3nc(C)cc(C)n3n2)cc1,-4.7*,i,i,i,i
COc1ccc(/C=N/NC(=O)c2nnn(-c3nonc3N)c2-c2cccs2)c(OC)c1,i,i,i,i,i
CCC1(C(=O)c2ccccc2)C(c2ccc([N+](=O)[O-])cc2)C1(C(=O)OC)C(=O)OC (configuration not stated),i,i,i,i,27*
COc1ccc(C2=NS(=O)(=O)N(C)C(C(=O)N3CCc4ccccc4C3)=C2)cc1OC,i,i,i,i,i
CC(C)C(NC(=O)c1ccc(Cl)cc1)C(=O)NC1=NCCS1 (configuration not stated),i,i,i,i,i
O=C1CCC(C(=O)N2CCCCO2)CN1Cc1cccc(F)c1 (configuration not stated),i,i,i,i,i
CN1CC=C2C(C#N)=C(N)C(C#N)(C#N)C(Cc3ccccc3)C2C1 (configuration not stated),i,i,i,i,36*
COc1ccc(/C=N/NC(=O)CCC(=O)Nc2ccccc2)cc1OC,i,i,i,i,i
CCc1noc(C)c1C(=O)Nc1cccc2ncccc12,i,i,i,i,i
C=C1CCC[C@]2(C)C[C@H]3OC(=O)C(CNC(C)(CO)CO)[C@H]3CC12 (some centres not stated),i,i,i,i,i
CCOc1ccccc1N(C(C)=O)S(=O)(=O)c1ccc(Cl)cc1,i,i,i,i,i
COc1ccc(CCNc2ccc(C(CC(N)=O)NC(=O)c3cc(OC)ccc3OC)cc2[N+](=O)[O-])cc1 (configuration not stated),-5*,i,i,i,i
O=C(Cc1cn(Cc2cccc(Cl)c2)c2ccccc12)N1CCCCCC1,i,-7.2*,i,i,i
FC(F)Sc1ccc(NC(=S)NCC2CCCCC2)cc1,-5.1*,i,i,i,i
